Screening results deposited in PubChem BioAssay by several laboratories.
STAT1 activator: STAT1 signaling activators, primary screen, cell-based, HTS, luciferase reporter | NIH 3T3 STAT1-luciferase reporter, IFN-gamma, luminescence; 100% = IFN-gamma alone, no compound | activation (% of control), % at 5.5 µM | hit rate 2.6% among 200,000;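 active = activation above the screen-wide mean activation plus 3 SD, cut at about 130% in these data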
Pf gamet viab: late stage P. falciparum gametocyte viability inhibitors, primary screen, ATP luminescence, HTS; P. falciparum stage V gametocytes, 24 h; inhibition, % at 10.9 µM; hit rate 0.065% among 150,000;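 active = inhibition above the mean plus 3 SD of compounds within the control limits, set per campaign, cut at about 38% in these data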
FLuc inh counter: firefly luciferase enzyme inhibitors, primary screen, artefact control for luciferase-based inhibitor screens, biochemical, luminescence, ATPLite. 10 min. hit rate 1.5% among 200,000. Luciferin 4-monooxygenase (Photinus pyralis), P08659. inhibition, % at 10 µM. AID 1006, 2008;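 active = inhibition above about 50% when tested at 10 µM, limit read from the data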
Target sequence (P08659 whole entry, looked up): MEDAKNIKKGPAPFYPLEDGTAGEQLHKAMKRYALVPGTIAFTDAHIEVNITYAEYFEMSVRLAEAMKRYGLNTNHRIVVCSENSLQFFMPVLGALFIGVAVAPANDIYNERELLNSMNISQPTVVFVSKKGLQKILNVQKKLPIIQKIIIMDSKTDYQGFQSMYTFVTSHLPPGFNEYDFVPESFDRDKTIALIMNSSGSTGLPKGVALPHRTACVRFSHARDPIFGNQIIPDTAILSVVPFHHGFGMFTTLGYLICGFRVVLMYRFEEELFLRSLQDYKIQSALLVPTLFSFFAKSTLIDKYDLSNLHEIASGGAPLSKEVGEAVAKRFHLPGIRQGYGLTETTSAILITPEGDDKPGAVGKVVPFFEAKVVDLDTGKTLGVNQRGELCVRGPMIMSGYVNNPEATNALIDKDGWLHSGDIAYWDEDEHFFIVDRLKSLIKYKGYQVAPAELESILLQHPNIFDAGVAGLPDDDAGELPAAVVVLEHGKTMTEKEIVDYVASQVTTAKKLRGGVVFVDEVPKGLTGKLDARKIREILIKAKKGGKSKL
NF-kB expr up: activators of NF-kB expression in neurons, primary screen, cell-based, HTS. human neuronal cells, NF-kB reporter expression; hits give high values. fold change at 12.5 µM. hit rate 1.6% among 190,000; in the data active = fold change above about 3.3
FLuc act counter: FLuc activators, initial screening, artefact control for FLuc-dependent activation tests, biochemical, ATPlite luminescence; 200,000 tested, under 10 active; activation factor at 10 µM; Luciferin 4-monooxygenase (Photinus pyralis), P08659; ATPlite luciferase biochemical, 10 min; 0 = ATP-free wells, 1 = DMSO control; AID 1027, 2008;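 active = luciferase activation factor, scaled between plate controls, of at least 2 with compound at 10 µM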
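System: cell-free luciferase reagent; medium: PBS as buffer for the ATP substrate; doses: test compounds dosed from 2 mM stocks in 100% DMSO; incubation: 10 min, room temperature; measured by: luminescence from luciferase reaction; read-out: luciferase activation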
APP 5'UTR act: activators of APP 5'UTR luciferase reporter, primary screen, SH-SY5Y cells. SH-SY5Y APP 5'UTR luciferase reporter, luminescence; zero percent = DMSO vehicle wells. activation, % at 2 µM. hit rate 1% among 190,000. AID 1276, 2008;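 active = activation above a set limit, based on mean plus 3 SD of controls, cut at about 140% in these data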
A number is an active result; 0 = inactive; - = not tested or not shown. Shown are actives, neighbours in structure and some others; about 3.5% of the full set was active somewhere.

SMILES	STAT1 activator	Pf gamet viab	FLuc inh counter	NF-kB expr up	FLuc act counter	APP 5'UTR act
c1ccc(-c2nccc(-c3ccc4c(c3)OCO4)n2)cc1	134	0	0	0	0	0
O=C(c1ccccc1)n1ccn(-c2ccccc2)c1=S	0	0	0	0	0	0
Nc1ccc2oc(-c3ccc4nc[nH]c4c3)nc2c1	131.8	0	83.2	0	0	0
CC(=O)Nc1c(C)cc(OCC(=O)O)cc1C	-	0	-	-	-	-
CCOC(=O)c1nn(-c2ccc([N+](=O)[O-])cc2)cc1O	-	0	-	-	-	-
CCNC(=S)Nc1ccc(-c2nc3ccccc3[nH]2)cc1	132	0	51	0	0	0
c1ccc(-c2nnc(NC3=NCCC3)o2)cc1	0	0	66	0	0	0
C/C(=N\NC(=O)c1c(C)nc2ccccn12)c1ccco1	134	0	0	0	0	0
Fc1ccc(-c2cc(C(F)(F)F)nc(-n3cc(Cl)cn3)n2)cc1	0	0	0	0	0	0
Cc1nc2sc(C(c3cccs3)N3CC(C)CC(C)C3)c(O)n2n1 (centres undefined)	0	-	0	0	0	0
CC(=O)N(/N=C1\Sc2ccccc2C1=O)c1ccccc1C	0	0	0	5.03	0	0
CN(C)/C=C/C(=O)c1ccc(Br)s1	0	0	0	0	0	0
Cc1ccc(C(=O)N/N=C/C2=Cc3ccccc3OC2C)cc1 (centres undefined)	0	0	0	0	0	0
Cn1cccc1CNC(=O)Nc1ccc(Cl)c(Cl)c1	135	-	0	0	0	-
CCCCN(Cc1ccccc1)S(=O)(=O)c1ccc2[nH]c(=O)oc2c1	0	-	0	0	0	0
O=C(NNC(=O)c1cccc(Br)c1)Nc1ccc(Cl)cc1	0	-	0	0	0	0
O=C(O)c1cn(Cc2ccccn2)c(=O)c2ccccc12	0	0	0	0	0	152
CCOC(=O)c1[nH]c2ccc(OC)cc2c1NC(=O)/C=C/c1ccc2c(c1)OCO2	0	0	0	0	0	0
CC(=O)c1c(C)[nH]c(C(=O)NCCC2=CCCCC2)c1C	134	-	0	3.5	0	0
Cc1ccc(C(=O)Cn2cnc3ccccc3c2=O)cc1C	138	-	0	3.3	0	0
CCn1ncc(/C=C/C(=O)c2ccccc2)c1C	133	-	82	0	0	198
Cc1cccc(C(=O)NN2S(=O)(=O)c3ccccc3S2(=O)=O)c1	0	0	0	0	0	0
CCN(CC)c1ccc2cc(C(=O)Nc3cccnc3N3CCOCC3)c(=O)oc2c1	-	-	0	-	0	-
CC1=NN(C(N)=S)C(=O)C1N=Nc1ccc(C)cc1C (centres undefined)	137	-	0	0	0	0
CCCC(=O)Nc1ccc(NC(=O)c2ccccn2)cn1	141	-	0	0	0	0
SMILES	STAT1 activator	Pf gamet viab	FLuc inh counter	NF-kB expr up	FLuc act counter	APP 5'UTR act
COc1ccc(-c2cc(=O)c3c(O)c(OC)c(O)cc3o2)cc1	0	-	90	9	0	152
O=C(NC1=NCCS1)c1ccc(Cl)c(Cl)c1	-	0	-	-	-	-
COc1nc(N)nc(NC(=O)c2cccs2)c1N=O	-	0	-	-	-	-
CCOc1cnc(-c2ccc(OC)cc2)o1	135	0	0	0	0	0
CN(C)/C=C/C(=O)c1ccccc1	-	0	-	-	-	-
COC(=O)c1cccc(S(=O)(=O)N2CCCC2)c1	0	0	0	0	0	0
CCCCCCCc1ccc(-c2ccc(O)cc2)nc1	0	0	0	0	0	0
CS(=O)(=O)c1ccc2nc(NC(=O)c3ccccc3)sc2c1	-	0	-	-	-	-
CCCOc1ccc(C(=O)Nc2ccccc2[N+](=O)[O-])cc1	140	0	-	-	-	0
O=C(/C=C/c1cccs1)Nc1cccnc1	0	0	62	0	0	0
Cc1ccc(-c2cn3cccnc3n2)cc1	0	0	66	0	0	0
O=C(O)c1cc2ncc(-c3[nH]ncc3[N+](=O)[O-])cn2n1	0	0	0	0	0	0
COc1cccc(-c2nc3ccccc3c(=O)o2)c1	0	0	52	0	0	0
Cc1cccc(OCCOCCSc2ncccn2)c1	0	-	0	0	0	0
NC1=NC(=Nc2ccccc2)c2ccccc21	0	-	0	0	0	0
CC(=O)Oc1ccc(-c2csc(Nc3ccc(Cl)cn3)n2)cc1	-	0	-	-	-	-
COc1ccc(C)cc1NC(=O)NCc1ccc(F)cc1	0	0	58	0	0	0
Cc1ccc(CNC(=O)C2CCN(S(=O)(=O)N3CCCCC3)CC2)cc1	0	40	0	0	0	0
O=C(/C=C/c1ccco1)NCc1ccc2c(c1)OCO2	0	0	0	0	0	0
NS(=O)(=O)c1ccc(NC(=O)COC(=O)C2CC(=O)N(Cc3ccccc3)C2)cc1 (centres undefined)	0	0	0	0	0	0
O=C(CN1C(=O)c2ccccc2C1=O)NNC1=NS(=O)(=O)c2ccccc21	0	0	0	0	0	0
CC(=O)c1ccc(N2Cc3ccccc3C2=NC(=O)c2cccs2)cc1	135	0	0	0	0	0
Cc1ccc2nc(C)/c(=N\O)c(C)nc2c1	137	0	0	0	0	195
COc1ccc(C2/C=C\CN(C(=O)c3ccccc3)[C@H](Cc3ccccc3)C(=O)N2Cc2ccc(F)cc2)cc1 (some centres undefined)	-	0	-	-	-	-
N#Cc1c(/N=C/c2cccs2)sc2c1CCC2	140	-	62	0	0	0
SMILES	STAT1 activator	Pf gamet viab	FLuc inh counter	NF-kB expr up	FLuc act counter	APP 5'UTR act
O=C(CC(Nc1ccccc1)C(=O)O)c1ccccc1 (centres undefined)	-	0	78	3.3	0	-
Cc1ccc2[nH]c(O)c(N=O)c2c1	-	0	-	-	-	-
O=C(O)c1ccc(N/N=C/c2ccc3nccnc3c2)cc1	-	0	-	-	-	-
COc1cccc(-c2noc(-c3cccs3)n2)c1	139	0	50	8.4	0	0
COc1ccc(-c2cc(C(F)(F)F)nc(-n3cc(Cl)cn3)n2)cc1	0	-	0	0	0	0
COc1ccc(-n2c(C)cc(/C=C(\C#N)C(=O)NCc3ccco3)c2C)cc1	0	0	0	0	0	0
COc1ccc(NC(=O)CN2C(=O)CSC(C)C2=O)c(OC)c1 (centres undefined)	0	0	0	0	0	0
c1ccc(-c2noc(-c3ccc4ccccc4c3)n2)nc1	0	-	96	0	0	0
C/C(=N/N=C/c1ccc(N(C)C)cc1)c1ccccc1	132.6	-	76.7	0	0	188.7
O=C(N/N=C/c1c[nH]c2ccccc12)c1cc(-c2ccc(-c3ccccc3)cc2)n[nH]1	0	0	50	0	0	0
CCCn1nnnc1NCc1c(F)cccc1Cl	0	0	0	0	0	0
Clc1ccc(OCc2cc(-c3ccccc3)no2)c(Cl)c1	0	-	51	4.5	0	188
Cc1cccc2sc(NNC(=O)c3cc(=O)c4ccccc4o3)nc12	0	-	0	0	0	0
